Experimental data from paper PMC5299035 (Drug development research, 2016).

Key:
Format in all cases: cell-based
human neutrophils = experiment: Ca2+ mobilization assay in human neutrophils; details: Homo sapiens, Neutrophil, read-out: Ca2+ flux human neutrophils EC50
Summary of the method: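 Neutrophils from healthy donors were purified by dextran sedimentation, Histopaque 1077 gradient and hypotonic red-cell lysis (>95% pure, >98% viable). After Fluo-4 AM loading (1.25 μg/mL final, 30 min, 37 °C, dark), cells were seeded at 2 × 10^5/well in HBSS with Ca2+/Mg2+. Fluorescence (485/538 nm) was tracked every 5 s for 240 s at room temperature. Maximum change over baseline was normalised, and EC50 came from a 5-6-point nonlinear fit.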

FPR1 = target: T1, FPR1 (Homo sapiens, UniProt P21462); experiment: Ca2+ mobilization assay in FPR1-HL60 cells; details: for Emax: read-out: Ca2+ flux FPR1-HL60 efficacy
T1 sequence (P21462 1-350): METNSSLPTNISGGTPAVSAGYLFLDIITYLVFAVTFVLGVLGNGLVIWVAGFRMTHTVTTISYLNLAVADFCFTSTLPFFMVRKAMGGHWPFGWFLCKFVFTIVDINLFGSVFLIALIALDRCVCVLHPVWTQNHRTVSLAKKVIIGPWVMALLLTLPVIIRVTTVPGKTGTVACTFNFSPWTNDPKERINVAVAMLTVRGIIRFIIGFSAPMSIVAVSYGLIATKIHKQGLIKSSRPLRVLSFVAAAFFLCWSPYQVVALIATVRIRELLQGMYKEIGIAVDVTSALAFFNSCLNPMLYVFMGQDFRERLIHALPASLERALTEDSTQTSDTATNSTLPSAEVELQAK
Summary of the method: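 FPR1-transfected HL60 cells were grown in RPMI 1640 with 10% heat-inactivated FCS, 10 mM HEPES and G418 (1 mg/mL). Cells were loaded with Fluo-4 AM (1.25 μg/mL final) for 30 min at 37 °C in the dark, then washed and seeded in HBSS+ at 2 × 10^5 cells/well. Fluorescence (485/538 nm) was read every 5 s for 240 s at room temperature after compound addition. Peak rise over baseline was set against 5 nM fMLF (100%). EC50 came from nonlinear regression of 5-6-point curves, mean of three independent experiments. No activity meant no response within 2 min (limits: efficacy >20%, EC50 <50 μM).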

FPR2 = target: T2, FPR2 (Homo sapiens, UniProt P25090); experiment: Ca2+ mobilization assay in FPR2-HL60 cells; details: for Emax: read-out: Ca2+ flux FPR2-HL60 efficacy
T2 sequence (P25090 1-351): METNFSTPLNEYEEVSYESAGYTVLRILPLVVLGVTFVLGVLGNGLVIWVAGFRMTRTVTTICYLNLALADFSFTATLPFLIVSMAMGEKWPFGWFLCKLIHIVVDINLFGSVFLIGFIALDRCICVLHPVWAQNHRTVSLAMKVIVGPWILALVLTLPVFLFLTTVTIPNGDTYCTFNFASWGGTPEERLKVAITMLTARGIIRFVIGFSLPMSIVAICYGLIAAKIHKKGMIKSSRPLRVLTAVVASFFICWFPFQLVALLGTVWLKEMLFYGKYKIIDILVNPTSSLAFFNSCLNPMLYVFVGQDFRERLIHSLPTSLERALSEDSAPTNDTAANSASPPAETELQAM
Summary of the method: (§1)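 FPR2- or FPR3-transfected HL60 cells were grown in RPMI 1640 with 10% heat-inactivated FCS and G418 1 mg/mL. Cells were loaded with Fluo-4 AM (1.25 μg/mL final) for 30 min at 37 °C in the dark, washed, and seeded at 2 × 10^5 cells/well in HBSS+. Fluorescence (ex 485/em 538 nm) was read every 5 s for 240 s at room temperature. Peak rise over baseline was normalised to the reference agonist. EC50 came from 5-6-point nonlinear regression over three independent experiments.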

FPR3 = target: T3, FPR3 (Homo sapiens, UniProt P25089); experiment: Ca2+ mobilization assay in FPR3-HL60 cells; details: for Emax: read-out: Ca2+ flux FPR3-HL60 efficacy
T3 sequence (P25089 1-353): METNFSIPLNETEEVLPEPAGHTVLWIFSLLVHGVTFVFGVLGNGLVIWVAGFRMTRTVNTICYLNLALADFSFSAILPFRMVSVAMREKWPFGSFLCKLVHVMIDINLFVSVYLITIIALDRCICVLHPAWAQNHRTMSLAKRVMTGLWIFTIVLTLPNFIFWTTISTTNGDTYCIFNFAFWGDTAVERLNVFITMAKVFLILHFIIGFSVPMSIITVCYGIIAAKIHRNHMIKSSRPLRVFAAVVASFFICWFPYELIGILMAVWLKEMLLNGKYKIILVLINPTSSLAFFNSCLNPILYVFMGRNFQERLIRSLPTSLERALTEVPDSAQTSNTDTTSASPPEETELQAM
Summary of the method: as §1

Row | Compound | EC50 (human neutrophils) | EC50 (FPR1) | Emax (FPR1) | EC50 (FPR2) | Emax (FPR2) | EC50 (FPR3) | Emax (FPR3)
1 | CC(=O)c1sc(=O)n(CC(=O)Nc2ccc(Br)cc2)c1C [9a, 2-(5-Acetyl-4-methyl-2-oxo-thiazol-3-yl)-N-(4-bromophenyl)acetamide] | 12.2 ± 2.5 µM | 8.9 ± 1.9 µM | 75% | 5.8 ± 1.4 µM | 60% | – | –
2 | Cc1csc(=O)n1CC(=O)Nc1ccc(Br)cc1 [9b, N-(4-Bromophenyl)-2-(4-methyl-2-oxo-thiazol-3-yl)acetamide] | 10.7 ± 2.3 µM | 12.4 ± 2.6 µM | 70% | 4.1 ± 1.1 µM | 80% | 27.8 ± 3.2 µM | 85%
3 | O=C(Cn1c(-c2ccc(Cl)cc2)csc1=O)Nc1ccc(Br)cc1 [9g, N-(4-Bromophenyl)-2-[4-(4-chlorophenyl)-2-oxothiazol-3-yl]acetamide] | 12.2 ± 3.1 µM | – | 75% | – | 75% | – | –
4 | O=C(Cn1c(-c2cccc(Cl)c2)csc1=O)Nc1ccc(Br)cc1 [9f, N-(4-Bromophenyl)-2-[4-(3-chlorophenyl)-2-oxothiazol-3-yl]acetamide] | 11.1 ± 2.8 µM | 6 ± 1.7 µM | 75% | 3 ± 0.7 µM | 110% | 32.2 ± 3.6 µM | 75%
5 | Nc1ccc(-c2csc(=O)n2CC(=O)Nc2ccc(Br)cc2)cc1 [compound 10, 2-[4-(4-Aminophenyl)-2-oxothiazol-3-yl]-N-(4-bromophenyl)acetamide] | 36.1 ± 3.9 µM | 34.9 ± 4.2 µM | 80% | 14.7 ± 3.7 µM | 65% | – | –
6 | CCc1c(C)nn(CC(=O)Nc2ccc(Br)cc2)c(=O)c1Cc1cccc(OC)c1 [4c, N-(4-Bromophenyl)-2-[4-ethyl-5-(3-methoxybenzyl)-3-methyl-6-oxopyridazin-1(6H)-yl]acetamide] | 1.2 ± 0.3 µM | – | 120% | – | 100% | 4.1 ± 1.7 µM | 100%
7 | COc1cccc(-c2csc(=O)n2CC(=O)Nc2ccc(Br)cc2)c1 [9d, N-(4-Bromophenyl)-2-[4-(3-methoxyphenyl)-2-oxothiazol-3-yl]-acetamide] | 1.3 ± 0.3 µM | – | 90% | – | 120% | 5.1 ± 1.7 µM | 100%
8 | CCCc1c(C)nn(CC(=O)Nc2ccc(Br)cc2)c(=O)c1Cc1cccc(OC)c1 [4d, N-(4-Bromophenyl)-2-[5-(3-methoxybenzyl)-3-methyl-6-oxo-4-propylpyridazin-1(6H)-yl]acetamide] | 3.2 ± 1.2 µM | – | 115% | – | 90% | 3.4 ± 0.76 µM | 65%
9 | O=C(Cn1c(-c2ccc([N+](=O)[O-])cc2)csc1=O)Nc1ccc(Br)cc1 [9h, N-(4-Bromophenyl)-2-[4-(4-nitrophenyl)-2-oxothiazol-3-yl]acetamide] | 1.5 ± 0.4 µM | – | 60% | – | – | – | –
10 | COc1ccc(-c2csc(=O)n2CC(=O)Nc2ccc(Br)cc2)cc1 [9e, N-(4-Bromophenyl)-2-[4-(4-methoxyphenyl)-2-oxothiazol-3-yl]acetamide] | 7.4 ± 2.3 µM | 2.6 ± 0.6 µM | 110% | 1.8 ± 0.16 µM | 100% | 36.1 ± 3.3 µM | 85%
11 | CCCCc1c(C)nn(CC(=O)Nc2ccc(Br)cc2)c(=O)c1Cc1cccc(OC)c1 [4e, N-(4-Bromophenyl)-2-[4-butyl-5-(3-methoxybenzyl)-3-methyl-6-oxopyridazin-1(6H)-yl]acetamide] | 2.7 ± 0.7 µM | – | – | – | 90% | – | –
12 | O=C(Cn1c(-c2ccccc2)csc1=O)Nc1ccc(Br)cc1 [9c, N-(4-Bromophenyl)-2-(2-oxo-4-phenyl-thiazol-3-yl)acetamide] | 6 ± 1.5 µM | 1.8 ± 0.6 µM | 100% | 2.1 ± 0.6 µM | 95% | 19.7 ± 2.4 µM | 135%
